{"data": "Assay results from different studies", "read-out": "microbial growth", "note": "Protocols differ between the studies behind these lines."}
{"SMILES": "CCCCCCCCCN1CCNCC1", "organism": "Lodderomyces parapsilosis", "assay": "broth dilution", "system": "ATCC22019", "conditions": "48 h", "MIC": "> 31.3 µg/mL"}
{"SMILES": "O=[N+]([O-])c1cccc(-c2nc3ccccc3[nH]2)c1", "organism": "Aspergillus niger", "system": "ATCC16404", "MIC": "512 µg/mL"}
{"SMILES": "CCCCCCCCCCCCCCN1CCOCC1", "organism": "Lodderomyces parapsilosis", "assay": "broth dilution", "system": "ATCC22019", "conditions": "48 h", "MIC": "> 31.3 µg/mL"}
{"SMILES": "Cc1cc(C)n(C(=O)c2ccc(-n3c(C)ccc3C)cc2)n1", "organism": "Aspergillus niger", "assay": "broth dilution", "system": "ATCC6275", "MIC": "> 500 µg/mL"}
{"SMILES": "CCCCCCCCCCCN1CCNCC1", "organism": "Lodderomyces parapsilosis", "assay": "broth dilution", "system": "ATCC22019", "conditions": "48 h", "MIC": "7.8 µg/mL"}
{"SMILES": "Cc1ccc(C)n1-c1ccc(-c2nnc(-c3c(Cl)cccc3Cl)[nH]2)cc1", "organism": "Aspergillus niger", "assay": "broth dilution", "system": "ATCC6275", "MIC": "2 µg/mL"}
{"SMILES": "CCCCCCCCCCCCN1CCNCC1", "organism": "Lodderomyces parapsilosis", "assay": "broth dilution", "system": "ATCC22019", "conditions": "48 h", "MIC": "1.95 µg/mL"}
{"SMILES": "O=c1[nH]c(NCc2ccc(Cl)c(Cl)c2)nc2ncn(CCCCCN3CCOCC3)c12", "organism": "Bacteroides fragilis", "assay": "agar dilution", "conditions": "48 h", "MIC": "> 32 µg/mL"}
{"SMILES": "Cc1ccc(C)n1-c1ccc(-c2nnc(-c3cccc([N+](=O)[O-])c3)[nH]2)cc1", "organism": "Aspergillus niger", "assay": "broth dilution", "system": "ATCC6275", "MIC": "31.2 µg/mL"}
{"SMILES": "CCCCCCCCN1CCNCC1", "organism": "Lodderomyces parapsilosis", "assay": "broth dilution", "system": "ATCC22019", "conditions": "48 h", "MIC": "> 31.3 µg/mL"}
{"SMILES": "CCOc1ccc(-c2nc3ccccc3n2Cc2ccccc2)cc1", "organism": "Aspergillus niger", "system": "ATCC16404", "MIC": "256 µg/mL"}
{"SMILES": "Cc1ccc(C)n1-c1ccc(C(=O)NNC=O)cc1", "organism": "Aspergillus niger", "assay": "broth dilution", "system": "ATCC6275", "MIC": "250 µg/mL"}
{"SMILES": "CN1CCNCC1", "organism": "Lodderomyces parapsilosis", "assay": "broth dilution", "system": "ATCC22019", "conditions": "48 h", "MIC": "> 31.3 µg/mL"}
{"SMILES": "Clc1ccccc1-c1nc2ccccc2[nH]1", "organism": "Aspergillus niger", "system": "ATCC16404", "MIC": "512 µg/mL"}
{"SMILES": "OC(CN1CCOCC1)(Cn1cncn1)c1ccc(F)cc1F (stereo not shown)", "organism": "Lodderomyces parapsilosis", "assay": "broth dilution", "system": "ATCC22019", "conditions": "48 h", "MIC": "31.3 µg/mL"}
{"SMILES": "CC1=NN(CNc2ccc(Cl)cc2)C(=O)C1=NNn1c(-c2ccccc2)nc2ccccc2c1=O", "organism": "Aspergillus niger", "assay": "broth dilution", "MIC": "51.5 µM"}
{"SMILES": "O=C(c1cc(O)c(O)c(O)c1)c1cc2ccccc2o1", "organism": "Lodderomyces parapsilosis", "assay": "broth dilution", "MIC": "16 µg/mL"}
{"SMILES": "Cc1ccc2nc(-c3ccc([N+](=O)[O-])cc3)n(Cc3ccc(Cl)cc3)c2c1", "organism": "Aspergillus niger", "system": "ATCC16404", "MIC": "64 µg/mL"}
{"SMILES": "CCc1cc(Nc2cc(=O)n(CCCCO)c(=O)[nH]2)ccc1C", "organism": "Bacteroides fragilis", "assay": "agar dilution", "conditions": "48 h", "MIC": "> 32 µg/mL"}
{"SMILES": "Cc1ccc2nc(-c3ccc([N+](=O)[O-])cc3)n(Cc3ccccc3Cl)c2c1", "organism": "Aspergillus niger", "system": "ATCC16404", "MIC": "128 µg/mL"}
{"SMILES": "CC1=NN(CNc2ccc(O)cc2)C(=O)C1=NNn1c(-c2ccccc2)nc2ccccc2c1=O", "organism": "Aspergillus niger", "assay": "broth dilution", "MIC": "107 µM"}
{"SMILES": "C=CCn1c(-c2ccc(Cl)cc2)nc2ccccc21", "organism": "Aspergillus niger", "system": "ATCC16404", "MIC": "512 µg/mL"}
{"SMILES": "CCOCCn1cnc2nc(NCc3ccc(Cl)c(Cl)c3)[nH]c(=O)c21", "organism": "Bacteroides fragilis", "assay": "agar dilution", "conditions": "48 h", "MIC": "> 32 µg/mL"}
{"SMILES": "CCCCCCCCN1CCN(CC(O)(Cn2cncn2)c2ccc(F)cc2F)CC1 (stereo not shown)", "organism": "Lodderomyces parapsilosis", "assay": "broth dilution", "system": "ATCC22019", "conditions": "48 h", "MIC": "0.03 µg/mL"}
{"SMILES": "Cc1ccc2nc(-c3ccc([N+](=O)[O-])cc3)n(Cc3ccccc3)c2c1", "organism": "Aspergillus niger", "system": "ATCC16404", "MIC": "256 µg/mL"}
